Test results taken from ChEMBL document CHEMBL1151261, “Antineoplastic agents. 509: synthesis of fluorcombstatin phosphate and related 3-halostilbenes(1)” (J Nat Prod, 2005).
Values after ≈ are worked out from the molar mass of the structure shown. Active and inactive are the calls of the source. The rule behind the calls is not given here.

What was measured:
[1] = system: Micrococcus luteus; experiment: Antimicrobial activity against Micrococcus luteus Presque Isle 456 after 24 hrs by broth microdilution assay; assay type: functional
Outline: (§1)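 NCCLS bacterial broth microdilution (M7-A5). Overnight colonies diluted to about 5×10^5 CFU/mL final; 2-fold compound dilutions (DMSO stock) in cation-adjusted Mueller Hinton II broth; DMSO turbidity control; 35 °C without agitation, 24 h. MIC = lowest concentration with optically clear wells.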

[2] = system: P388; experiment: Cytotoxicity against mouse P388 cells after 48 hrs by Coulter particle counting; conditions: P388, 48 h, read-out: ED50 (the source's name)
[3] = system: NCI-H460; experiment: Cytotoxicity against human NCI-H460 cells after 48 hrs by sulforhodamine B assay; assay type: functional; conditions: NCI-H460, 48 h
Outline: (§2)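 Human tumor lines exposed to compound for 48 h, then fixed with trichloroacetic acid and stained with sulforhodamine B (NCI standard protocol); optical density read on a microplate reader. GI50 is the concentration giving a 50% reduction in net protein increase, calculated from optical density data.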

[4] = system: Cryptococcus neoformans; experiment: Antimicrobial activity against Cryptococcus neoformans ATCC 90112 at 64 ug/mL after 72 hrs by broth microdilution assay; assay type: functional, organism-based
Outline: (§3)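 Yeast NCCLS broth microdilution (M27-A). Inoculum 0.5 to 2.5×10^3 CFU/mL; 2-fold dilutions in 0.165 M MOPS-buffered RPMI 1640, pH 7.0; compound from DMSO, DMSO-only turbidity control; 35 °C without agitation; read at 72 h (Cryptococcus). MIC = lowest concentration giving no visible growth.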

[5] = system: MCF7; experiment: Cytotoxicity against human MCF7 cells after 48 hrs by sulforhodamine B assay; assay type: functional; conditions: MCF7, 48 h; outline: as §2
[6] = system: SF-268; experiment: Cytotoxicity against human SF268 cells after 48 hrs by sulforhodamine B assay; assay type: functional; conditions: SF-268, 48 h; outline: as §2
[7] = system: Enterobacter cloacae; experiment: Antimicrobial activity against Enterobacter cloacae ATCC 13047 at 64 ug/mL after 24 hrs by broth microdilution assay; assay type: functional, organism-based; outline: as §1
[8] = system: KM-20L2; experiment: Cytotoxicity against human KM20L2 cells after 48 hrs by sulforhodamine B assay; assay type: functional; conditions: KM-20L2, 48 h; outline: as §2
[9] = system: BXPC-3; experiment: Cytotoxicity against human BxPC3 cells after 48 hrs by sulforhodamine B assay; assay type: functional; conditions: BXPC-3, 48 h; outline: as §2
[10] = system: DU-145; experiment: Cytotoxicity against human DU145 cells after 48 hrs by sulforhodamine B assay; assay type: functional; conditions: DU-145, 48 h; outline: as §2
[11] = Inhibition of tubulin polymerization
Outline: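 Turbidimetry at 350 nm. Compound at varying concentrations preincubated with 10 μM (1.0 mg/mL) purified tubulin, chilled on ice, then 0.4 mM GTP added and polymerization followed at 30 °C. Extent of polymerization at 20 min measured.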

[12] = system: Enterococcus faecalis; experiment: Antimicrobial activity against Enterococcus faecalis ATCC 29212 at 64 ug/mL after 24 hrs by broth microdilution assay; assay type: functional, organism-based; outline: as §1
[13] = system: Candida albicans; experiment: Antimicrobial activity against Candida albicans ATCC 90028 at 64 ug/mL after 48 hrs by broth microdilution assay; assay type: functional, organism-based
Outline: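 Yeast NCCLS broth microdilution (M27-A). Inoculum 0.5 to 2.5×10^3 CFU/mL; 2-fold dilutions in 0.165 M MOPS-buffered RPMI 1640, pH 7.0; compound from DMSO, DMSO-only turbidity control; 35 °C without agitation; read at 48 h (Candida). MIC = lowest concentration giving no visible growth.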

[14] = Displacement of [3H]colchicine from tubulin
Outline: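 [3H]colchicine binding with 1.0 μM tubulin, 5.0 μM [3H]colchicine and inhibitor at 1.0 μM.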

[15] = system: Staphylococcus aureus; experiment: Antimicrobial activity against Staphylococcus aureus ATCC 29213 at 64 ug/mL after 24 hrs by broth microdilution assay; assay type: functional, organism-based; outline: as §1
[16] = system: Stenotrophomonas maltophilia; experiment: Antimicrobial activity against Stenotrophomonas maltophilia ATCC 13637 at 64 ug/mL after 24 hrs by broth microdilution assay; assay type: functional, organism-based; outline: as §1
[17] = system: Escherichia coli; experiment: Antimicrobial activity against Escherichia coli ATCC 25922 at 64 ug/mL after 24 hrs by broth microdilution assay; assay type: functional, organism-based; outline: as §1
[18] = system: Neisseria gonorrhoeae; experiment: Antimicrobial activity against Neisseria gonorrhoeae ATCC 49226 after 24 hrs by broth microdilution assay; assay type: functional; conditions: ATCC 49226, 24 h
Outline: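 Neisseria tested by NCCLS broth microdilution in gonococcal typing broth. Final inoculum about 5×10^5 CFU/mL; 2-fold compound dilutions from DMSO; DMSO turbidity control; 37 °C with 5% CO₂ without agitation, 24 h. MIC = lowest concentration with no visible growth.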

[19] = system: Streptococcus pneumoniae; experiment: Antimicrobial activity against Streptococcus pneumoniae ATCC 6303 at 64 ug/mL after 24 hrs by broth microdilution assay; assay type: functional, organism-based
Outline: (§4)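 Streptococcus tested by NCCLS broth microdilution in cation-adjusted MHII broth with 3% lysed horse blood. Final inoculum about 5×10^5 CFU/mL; 2-fold compound dilutions from DMSO; DMSO turbidity control; 35 °C without agitation, 24 h. MIC = lowest concentration with no visible growth.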

[20] = system: HUVEC; experiment: Induction of microtubule depolymerization in HUVEC at 10 uM after 2 hrs; assay type: functional, cell-based; conditions: Homo sapiens
Outline: (§5)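 Primary HUVECs from umbilical cords grown in M199 with 20% human serum, CD31-authenticated. About 3×10^4 cells on gelatin-coated coverslips, 24 h at 37 °C, then compound from DMSO for 30 min to 4 h, in duplicate. Cells methanol-fixed, stained with anti-α-tubulin and TRITC secondary plus Hoechst, imaged by confocal microscopy and scored for microtubule damage.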

[21] = system: HUVEC; experiment: Induction of microtubule damage in HUVEC at 1 uM after 1 hr; assay type: functional, cell-based; conditions: Homo sapiens; outline: as §5
[22] = system: HUVEC; experiment: Induction of microtubule depolymerization in HUVEC at 1 uM after 4 hrs; assay type: functional, cell-based; conditions: Homo sapiens
Outline: (§6)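 Primary HUVECs from umbilical cords, grown in M199 with 20% human serum, were seeded (~3×10^4) on gelatin-coated coverslips and grown 24 h at 37 °C. Compound in DMSO was added (final 1, 10 or 100 μM), with duplicate plates. Cells were fixed in ice-cold methanol and immunostained for α-tubulin (TRITC secondary) and with Hoechst. Microtubule disruption was scored by confocal microscopy.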

[23] = system: HUVEC; experiment: Induction of microtubule depolymerization in HUVEC at 10 uM after 4 hrs; assay type: functional, cell-based; conditions: Homo sapiens; outline: as §5
[24] = system: HUVEC; experiment: Induction of microtubule depolymerization in HUVEC at 10 uM after 1 hr; assay type: functional, cell-based; conditions: Homo sapiens; outline: as §5
[25] = system: HUVEC; experiment: Induction of microtubule depolymerization in HUVEC at 1 uM after 2 hrs; assay type: functional, cell-based; conditions: Homo sapiens; outline: as §6
[26] = system: HUVEC; experiment: Induction of microtubule depolymerization in HUVEC at 10 uM after 30 mins; assay type: functional, cell-based; conditions: Homo sapiens; outline: as §5
[27] = system: HUVEC; experiment: Induction of microtubule damage in HUVEC at 1 uM after 30 mins; assay type: functional, cell-based; conditions: Homo sapiens; outline: as §5
[28] = system: Cryptococcus neoformans; experiment: Antimicrobial activity against Cryptococcus neoformans ATCC 90112 after 72 hrs by broth microdilution assay; assay type: functional; conditions: ATCC 90112, 72 h; outline: as §3
[29] = system: Streptococcus pneumoniae; experiment: Antimicrobial activity against Streptococcus pneumoniae ATCC 6303 after 24 hrs by broth microdilution assay; assay type: functional; conditions: ATCC 6303, 24 h; outline: as §4
[30] = system: Staphylococcus aureus; experiment: Antimicrobial activity against Staphylococcus aureus ATCC 29213 after 24 hrs by broth microdilution assay; assay type: functional; conditions: ATCC 29213, 24 h; outline: as §1

Q: With COc1ccc(/C=C\c2cc(Br)c(OC)c(OC)c2)cc1O as the molecule, how does the MIC [1] read?
A: 32 µg/mL (≈ 87.6 µM)

Q: What about the EC50 [2] of the same molecule?
A: 0.0021 µg/mL (≈ 0.00575 µM)

Q: What about the GI50 [3] of the same molecule?
A: 0.00038 µg/mL (≈ 0.00104 µM)

Q: What about the Activity [4] of the same molecule?
A: inactive

Q: What about the GI50 [5] of the same molecule?
A: 0.00046 µg/mL (≈ 0.00126 µM)

Q: What about the GI50 [6] of the same molecule?
A: 0.0005 µg/mL (≈ 0.00137 µM)

Q: And the Activity [7]?
A: inactive

Q: And the GI50 [8]?
A: 0.59 µg/mL (≈ 1.62 µM)

Q: And the GI50 [9]?
A: 0.64 µg/mL (≈ 1.75 µM)

Q: What about the GI50 [10] of the same molecule?
A: 0.00082 µg/mL (≈ 0.00225 µM)

Q: What about the IC50 [11] of the same molecule?
A: 1.5 µM

Q: And the Activity [12]?
A: inactive

Q: What about the Activity [13] of the same molecule?
A: inactive

Q: And the Activity [14]?
A: 89%

Q: And the Activity [15]?
A: inactive

Q: What about the Activity [16] of the same molecule?
A: inactive

Q: And the Activity [17]?
A: inactive

Q: What about the MIC [18] of the same molecule?
A: 32 µg/mL (≈ 87.6 µM)

Q: What about the Activity [19] of the same molecule?
A: inactive

Q: What does the source list for COc1ccc(/C=C\c2cc(Cl)c(OC)c(OC)c2)cc1O?
A: MIC [1]: 32 µg/mL (≈ 99.8 µM); EC50 [2]: 0.0024 µg/mL (≈ 0.00748 µM); Activity [20]: Active; Activity [21]: Active; GI50 [3]: 0.00026 µg/mL (≈ 0.000811 µM); GI50 [5]: 0.0026 µg/mL (≈ 0.00811 µM); Activity [22]: Active; Activity [23]: Active; GI50 [6]: < 0.0009 µg/mL; Activity [24]: Active; Activity [7]: inactive; GI50 [8]: 0.27 µg/mL (≈ 0.842 µM); GI50 [9]: 0.32 µg/mL (≈ 0.998 µM); GI50 [10]: 0.00025 µg/mL (≈ 0.000779 µM); IC50 [11]: 1.6 µM; Activity [25]: Active; Activity [12]: inactive; Activity [13]: inactive; Activity [26]: Active; Activity [14]: 85%; Activity [15]: inactive; Activity [16]: inactive; Activity [27]: Active; MIC [28]: 64 µg/mL (≈ 200 µM); Activity [17]: inactive; MIC [29]: 32 µg/mL (≈ 99.8 µM); MIC [18]: 16 µg/mL (≈ 49.9 µM)

Q: With COc1ccc(/C=C/c2cc(F)c(OC)c(OC)c2)cc1O as the molecule, how does the MIC [1] read?
A: 16 µg/mL (≈ 52.6 µM)

Q: And the EC50 [2]?
A: 0.253 µg/mL (≈ 0.831 µM)

Q: And the GI50 [3]?
A: 0.18 µg/mL (≈ 0.591 µM)

Q: And the GI50 [5]?
A: 0.051 µg/mL (≈ 0.168 µM)

Q: What about the GI50 [6] of the same molecule?
A: 0.35 µg/mL (≈ 1.15 µM)

Q: What about the MIC [30] of the same molecule?
A: 32 µg/mL (≈ 105 µM)

Q: What about the Activity [7] of the same molecule?
A: inactive

Q: And the GI50 [8]?
A: 0.53 µg/mL (≈ 1.74 µM)

Q: And the GI50 [9]?
A: 2.2 µg/mL (≈ 7.23 µM)

Q: And the GI50 [10]?
A: 0.18 µg/mL (≈ 0.591 µM)

Q: What about the Activity [12] of the same molecule?
A: inactive

Q: What about the Activity [13] of the same molecule?
A: inactive

Q: What about the Activity [16] of the same molecule?
A: inactive

Q: What about the MIC [28] of the same molecule?
A: 64 µg/mL (≈ 210 µM)

Q: What about the Activity [17] of the same molecule?
A: inactive

Q: And the MIC [29]?
A: 64 µg/mL (≈ 210 µM)

Q: What about the MIC [18] of the same molecule?
A: 8 µg/mL (≈ 26.3 µM)
